Reference: PubChem BioAssay
Active and inactive are the calls of the source.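 Rule for the calls, unless noted: active = a full or partial loss of lipid-probe fluorescence in the fish gall bladder, intestine or both, judged by eye; inactive = no fluorescence loss, or compound toxic to the fish.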

Legend:
[1] = inhibitors of TNFa-induced NFkB p65 translocation, primary screen, imaging, HUVEC, MLSMR starter and 10KST1 sets (AID 438;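 active = inhibition above 20% together with a positive visual image hit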;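 note: compound added about 3h40 before a 20 min TNFalpha stimulation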;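 for inhibition: signal is the nuclear over cytoplasmic p65 intensity ratio per well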); details: HUVEC TNFa-induced p65 nuclear translocation; cell count: measured here: nuclei count (cytotoxicity indicator), at 2.08 µM; inhibition: at 2 µM, stronger effect = higher value, 0% TNFa-plus-vehicle, 100% no-TNFa wells
[2] = inhibitors of E-selectin induction by TNFa, primary screen, imaging, HUVEC, immunofluorescence, MLSMR starter and 10KST1 sets (AID 487;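 active = visually confirmed hit in the image check and inhibition above 20%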;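 for inhibition: signal is fraction of cell area covered by stained E-selectin grains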;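 for nuclei count: 100% = median nuclei count of all wells on the same plate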); details: HUVEC TNFalpha-induced E-selectin immunofluorescence imaging, at 2 µM; inhibition: stronger effect = higher value; nuclei count: measured here: cell number, toxicity
[3] = DUSP6 inhibitors restoring Erk phosphorylation by chemical complementation, primary imaging in DUSP6-transfected HeLa (AID 609;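 active = compounds giving at least 50% inhibition in the cell-based MKP-3 phosphatase rescue imaging test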;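 for inhibition: phospho-Erk level distribution per well compared with pooled transfected vehicle control wells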); details: HeLa MKP-3 transfected, phospho-Erk imaging KS statistic, at 10 µM, cells stimulated with TPA for 15 min
[4] = target: Dual specificity protein phosphatase 6 (Homo sapiens) (UniProt Q16828); experiment: as above; details: HeLa MKP-3 transfected, phospho-Erk imaging KS statistic; at 10 µM; stronger effect = higher value; cells stimulated with TPA for 15 min
[5] = target: Voltage-gated potassium channel subunit beta-2 (Rattus norvegicus) (UniProt P62483); experiment: KvBeta enzyme negative modulators, primary screen, biochemical, NADPH fluorescence (AID 622;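 active = fluorescence slope higher than the sample average by over 3 SD, cut at about -0.22 in these data, passing the limit was not always enough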;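 note: slope of raw intensity against log time taken from 70 to 1610 s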); details: recombinant KvBeta, 4-cyanobenzaldehyde reduction, at 10 µM, stronger effect = higher value
[6] = target: Voltage-gated potassium channel subunit beta-2 (Rattus norvegicus) (UniProt P62483); experiment: KvBeta positive modulators, primary screen, biochemical, NADPH fluorescence (AID 623;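 active = NADPH fluorescence slope more negative than the mean of all samples by about 3 SD, 99.7% confidence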;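 note: fluorescence intensity change per second fitted from 20 to 320 s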); details: Recombinant KvBeta, NADPH fluorescence decrease slope, 10 min; at 10 µM; stronger effect = lower value
[7] = target: Muscarinic acetylcholine receptor M4 (Homo sapiens) (UniProt P08173); experiment: compounds altering M4/GIRK thallium flux, either direction, primary screen, M4 allosteric agonist project, cell-based, HEK293 M4/GIRK, BTC-AM (AID 625;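 active = fluorescence slope after compound addition differing from the mean of all tested samples at 99.7% confidence, mostly higher but some lower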;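 note: thallium influx through GIRK channels coupled to M4 in HEK293 cells with BTC-AM dye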); details: at 10 µM, actives lie on both sides
How it was run: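 Material – HEK293 cells with M4 receptor and GIRK channels · Buffer or medium – pH 7.3 thallium assay buffer · Doses – one dose, 10 µM final · Timing – cells overnight at 37 °C, BTC-AM loading 1 h, reads 2 min total · Measured by – kinetic fluorescence with BTC-AM dye · Controls – carbachol and DMSO controls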

[8] = inhibitors of larval lipid processing in zebrafish, primary screen, whole organism, PED6 fluorescence, gall bladder and intestine (AID 686); details: Zebrafish larvae PED6 lipid processing, fluorescence scoring; screened at 20 µM (by protocol);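 note: larvae 5 to 7 days old with five fish per well; signal comes from phospholipase A2 cleavage of quenched PED6 carried via bile; overnight exposure to compound and PED6 before scoring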
How it was run: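 system = live zebrafish larvae aged 5-7 days, whole organism | probe or stimulus = ingested quenched lipid PED6 at 100 nM | doses = 20 µM single dose | timing = overnight exposure | detection = fluorescence microscopy with visual scoring of gall bladder and intestine | read-out = visual per-well fluorescence inhibition score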

[9] = inhibitors of Chlamydomonas gravitaxis, primary screen, whole organism, Chlamydomonas reinhardtii, WT vs cilia-less mutant, absorbance, 96-well (AID 463189;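 active = inhibition at or above 50% relative to wild type and mutant plate controls; inactive = inhibition below 50%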;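 note: 0% = wild type cc124 cells in DMSO and 100% = ciliumless bld1 mutant cells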); details: OD600 absorbance, 2 days, at 10 µM, stronger effect = higher value
[10] = measured here: cell density z-score
[11] = measured here: nuclear c-Myc green intensity z-score
[12] = measured here: nuclear pErk red intensity z-score, stronger effect = higher value

Sequence of Muscarinic acetylcholine receptor M4 (Homo sapiens) (P08173 whole entry, looked up): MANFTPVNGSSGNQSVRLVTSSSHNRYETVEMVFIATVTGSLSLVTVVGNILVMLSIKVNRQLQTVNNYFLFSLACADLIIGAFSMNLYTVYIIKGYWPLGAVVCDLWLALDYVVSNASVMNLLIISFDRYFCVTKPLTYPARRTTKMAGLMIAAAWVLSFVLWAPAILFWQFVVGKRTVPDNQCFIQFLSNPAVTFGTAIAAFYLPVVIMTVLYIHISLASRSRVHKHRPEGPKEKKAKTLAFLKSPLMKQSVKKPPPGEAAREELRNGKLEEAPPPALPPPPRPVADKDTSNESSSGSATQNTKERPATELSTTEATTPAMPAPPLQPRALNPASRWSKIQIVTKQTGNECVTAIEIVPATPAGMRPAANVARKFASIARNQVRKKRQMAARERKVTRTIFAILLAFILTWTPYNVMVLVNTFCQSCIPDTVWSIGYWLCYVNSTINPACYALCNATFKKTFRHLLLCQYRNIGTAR
Sequence of Voltage-gated potassium channel subunit beta-2 (Rattus norvegicus) (P62483 whole entry, looked up): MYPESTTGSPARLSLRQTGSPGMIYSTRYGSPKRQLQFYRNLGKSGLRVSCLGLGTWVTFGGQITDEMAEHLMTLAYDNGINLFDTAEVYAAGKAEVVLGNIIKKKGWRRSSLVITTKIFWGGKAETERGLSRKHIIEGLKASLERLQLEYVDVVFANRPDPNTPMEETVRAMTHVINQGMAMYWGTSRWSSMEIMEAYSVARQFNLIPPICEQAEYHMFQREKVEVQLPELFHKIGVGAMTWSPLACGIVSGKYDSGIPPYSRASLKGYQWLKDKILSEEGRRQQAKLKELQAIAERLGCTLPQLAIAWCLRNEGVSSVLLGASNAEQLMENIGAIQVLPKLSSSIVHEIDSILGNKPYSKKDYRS
Sequence of Dual specificity protein phosphatase 6 (Homo sapiens) (Q16828 whole entry, looked up): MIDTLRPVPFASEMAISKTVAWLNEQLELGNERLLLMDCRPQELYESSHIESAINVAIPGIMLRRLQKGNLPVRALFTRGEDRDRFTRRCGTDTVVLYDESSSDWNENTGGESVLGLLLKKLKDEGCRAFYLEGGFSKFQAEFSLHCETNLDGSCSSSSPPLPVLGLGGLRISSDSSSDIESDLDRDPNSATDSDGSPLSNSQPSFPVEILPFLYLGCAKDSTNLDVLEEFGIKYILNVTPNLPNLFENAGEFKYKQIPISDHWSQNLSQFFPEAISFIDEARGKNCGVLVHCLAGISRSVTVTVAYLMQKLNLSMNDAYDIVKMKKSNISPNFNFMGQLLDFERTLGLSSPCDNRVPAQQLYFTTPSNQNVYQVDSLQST

Compound | cell count [1] | inhibition [1] | inhibition [2] | nuclei count [2] [%] | z-score [3, 10] | z-score [3, 11] | z-score [3, 12] | inhibition [4] | fluorescence slope [5] | NADPH fluorescence slope [6] | fluorescence slope [7] | outcome [8] | inhibition [9]
Cc1cc(=O)oc(C)c1C(=O)NCC(C)NC(=O)c1c(C)cc(=O)oc1C (stereo not given) | 531 | 3.7% (inactive) | 32.8% (inactive) | 164 | 0.5 | -1.12 | -0.355 | 19.8% (inactive) | -0.384 (inactive) | -5.3e-05 (inactive) | 0.00562 (inactive) | inactive | 20.8% (inactive)
CCCCSc1nc(N)c(C#N)c(-c2cccs2)c1C#N | 652 | -3.4% (inactive) | -1.9% (inactive) | 141 | 1.43 | 0.907 | -0.946 | -4.7% (inactive) | -0.432 (inactive) | -1.7e-05 (inactive) | 0.00886 (inactive) | inactive | -8.35% (inactive)
COc1ccc(OCC(O)CN2C(=O)NC(C)(C)C2=O)cc1 (stereo not given) | 617 | -6.4% (inactive) | 33.5% (inactive) | 155 | 0.439 | -0.253 | -0.891 | 9.42% (inactive) | -0.419 (inactive) | -3.6e-05 (inactive) | 0.0058 (inactive) | inactive | -2.72% (inactive)
COc1ccc(C(=O)Nc2ccccc2N2CCOCC2)cc1Br | 522 | -7.6% (inactive) | -11.8% (inactive) | 153 | 2.22 | -2.31 | -0.121 | 37.7% (inactive) | -0.351 (inactive) | -9.8e-06 (inactive) | 0.00733 (inactive) | inactive | 10.5% (inactive)
CCOc1ccc(-c2nc(C#N)c(N3CCN(CC)CC3)o2)cc1 | 416 | 0.1% (inactive) | -29.1% (inactive) | 129 | 0.554 | 0.103 | 0.968 | -2.69% (inactive) | -0.498 (inactive) | -0.00012 (inactive) | 0.00446 (inactive) | inactive | 5.29% (inactive)
Cn1c(Cn2cnc3ccccc32)nc2ccccc21 | 543 | 0.2% (inactive) | 22% (inactive) | 78.7 | 1.23 | -0.835 | -0.272 | -3.95% (inactive) | -0.431 (inactive) | 9.8e-06 (inactive) | 0.00479 (inactive) | inactive | 23% (inactive)
CCOc1ccc(C2C(C#N)=C(N)Oc3cc(C)n(CCN4CCOCC4)c(=O)c32)cc1OCC (stereo not given) | 556 | -10.8% (inactive) | -15.2% (inactive) | 167 | -0.219 | 1.25 | -0.841 | -10.1% (inactive) | -0.458 (inactive) | -4.1e-05 (inactive) | 0.0054 (inactive) | inactive | 7.88% (inactive)
CC(=O)c1cccc(N=C2NC(=O)C(CO)(CO)S2)c1 | 634 | 1.6% (inactive) | -12.3% (inactive) | 118 | -2.29 | 1.22 | 0.157 | -2.09% (inactive) | -0.441 (inactive) | -4.4e-05 (inactive) | 0.00557 (inactive) | inactive | -10% (inactive)
CCC(CC)n1[nH]c(=O)cc1N | 392 | -15.4% (inactive) | -166% (inactive) | 144 | 2 | -1.52 | -0.418 | 7.73% (inactive) | -0.46 (inactive) | -9.4e-05 (inactive) | 0.0051 (inactive) | inactive | 7.67% (inactive)
COC(=O)C1CCN(c2nc3ccccc3nc2C(C#N)C(=O)NCCc2ccccc2)CC1 (stereo not given) | 600 | -8.8% (inactive) | -60.5% (inactive) | 199 | 0.0104 | -0.0979 | -0.225 | 1.42% (inactive) | -0.356 (inactive) | -5.2e-05 (inactive) | 0.00365 (inactive) | inactive | -8.92% (inactive)
CC1(C)CC(=O)C2=C(C1)OC(N)=C(C#N)C2C1C=CCCC1 (stereo not given) | 725 | -1.5% (inactive) | -74.9% (inactive) | 173 | -0.465 | 0.0637 | 1.38 | 7.83% (inactive) | -0.43 (inactive) | -5.1e-05 (inactive) | 0.00473 (inactive) | inactive | 9.73% (inactive)
Cc1nc(NCCO)c(C#N)c2c1COC(C)(C)C2 | 538 | -2.6% (inactive) | -147% (inactive) | 132 | -0.0329 | 1.94 | -1.24 | 15.4% (inactive) | -0.464 (inactive) | -3.6e-05 (inactive) | 0.0044 (inactive) | inactive | 5.51% (inactive)
Cc1ccc(N2C(=O)CC3(CC4C=CC3C4)C2=O)cc1 (stereo not given) | 637 | 6.2% (inactive) | -47.9% (inactive) | 115 | 1.62 | -0.359 | -0.765 | -2.09% (inactive) | -0.414 (inactive) | -3.6e-05 (inactive) | 0.00482 (inactive) | inactive | -4.98% (inactive)
COC(=O)c1ccccc1OCc1cccc(C)n1 | 642 | -3.5% (inactive) | -85% (inactive) | 138 | 0.411 | 0.832 | -0.721 | 1.9e-07% (inactive) | -0.495 (inactive) | -3.1e-05 (inactive) | 0.00518 (inactive) | inactive | -11.3% (inactive)
CCOC(=O)C(C)Oc1ccc2c(C)cc(=O)oc2c1C(C)=O (stereo not given) | 708 | 3.9% (inactive) | -13.3% (inactive) | 198 | -0.905 | 0.873 | 1.56 | 1.98% (inactive) | -0.459 (inactive) | -4.7e-05 (inactive) | 0.00606 (inactive) | inactive | 3.24% (inactive)
Cc1ccc(S(=O)(=O)c2cc3c(=O)n4cccc(C)c4nc3n(CC3CCCO3)c2=N)cc1 (stereo not given) | 573 | -12.2% (inactive) | 34.6% (inactive) | 107 | 0.122 | 0.519 | -1.24 | -8.27% (inactive) | -0.456 (inactive) | -3.3e-05 (inactive) | 0.00435 (inactive) | inactive | -6.46% (inactive)
CC12CN3CC(=O)N4CC5(C)CN(CC(C)(C4)C5=O)C(=O)CN(C1)CC(C)(C3)C2=O | 523 | -11.2% (inactive) | -128% (inactive) | 144 | 0.984 | -0.638 | -0.379 | 1.42% (inactive) | -0.485 (inactive) | -0.000104 (inactive) | 0.00461 (inactive) | inactive | 6.7% (inactive)
CC(=O)/C(C#N)=C1\NC(=O)C(Cc2ccccc2Cl)S1 (stereo not given) | 605 | -10.1% (inactive) | 31.2% (inactive) | 179 | 1.48 | -0.162 | -0.594 | 7.42% (inactive) | -0.416 (inactive) | -7e-05 (inactive) | 0.00568 (inactive) | inactive | 4.47% (inactive)
Cc1cc(=O)oc2c(CN3CCCCC3)c(O)c(Cl)cc12 | 703 | -7.3% (inactive) | -40.4% (inactive) | 146 | 0.085 | 0.889 | -2.46 | 7.83% (inactive) | -0.0387 (inactive) | -0.000132 (inactive) | 0.0046 (inactive) | inactive | 15.8% (inactive)
CCc1nc(N2CCN(C(=O)c3ccccc3)CC2)c(C#N)c2c1COC(C)(C)C2 | 548 | 2% (inactive) | -77.4% (inactive) | 113 | -0.584 | 0.135 | 0.894 | 3.42% (inactive) | -0.474 (inactive) | 6.5e-05 (inactive) | 0.00455 (inactive) | inactive | 5.51% (inactive)
N#Cc1nc(COc2ccccc2Cl)oc1NCc1ccc(F)cc1 | 432 | -1.7% (inactive) | -89.3% (inactive) | 182 | -1.38 | 0.104 | 0.625 | 2.71% (inactive) | -0.373 (inactive) | -3.8e-05 (inactive) | 0.00509 (inactive) | inactive | -1.44% (inactive)
CCC(=O)Nc1nc2ccccc2n1Cc1ccccc1C | 480 | -2.1% (inactive) | -158% (inactive) | 114 | 0.4 | 0.0083 | 0.265 | -3.97% (inactive) | -0.407 (inactive) | 1.4e-06 (inactive) | 0.00508 (inactive) | inactive | -13.6% (inactive)
Brc1ccc2c(c1)CNc1c(ncnc1N1CCOCC1)O2 | 521 | -0.7% (inactive) | 2% (inactive) | 90 | -1.15 | 1.47 | 1.59 | 3.42% (inactive) | -0.429 (inactive) | 2.8e-05 (inactive) | 0.00419 (inactive) | inactive | 24.2% (inactive)
Cc1cc2nncn2c(Cc2ccccc2)n1 | 407 | -7.4% (inactive) | -152% (inactive) | 183 | -1.1 | 0.267 | 0.816 | -6.59% (inactive) | -0.428 (inactive) | -0.000108 (inactive) | 0.00485 (inactive) | inactive | -3.56% (inactive)
Nc1nnnn1N=C1CCCCC1 | 662 | -3.4% (inactive) | -120% (inactive) | 170 | 0.907 | -0.604 | -0.484 | -2.29% (inactive) | -0.493 (inactive) | -3.7e-05 (inactive) | 0.00643 (inactive) | inactive | 2.87% (inactive)
